Assay results gathered from unrelated publications.
Each line is one published result; the experiments were not run side by side.
Read-out: cell growth or viability

With `O=C(NCc1cn(Cc2ccc(Cl)cc2)nn1)Nc1ccc(Cl)cc1` the viability was 82.3% (NCI-H1299; CCK-8; 50 µM, 72 h).
With `Cc1ncsc1-c1ccc(CNC(=O)[C@@H]2C[C@@H](O)CN2C(=O)[C@@H](NC(=O)COCCOCCOCCNC(=O)C[C@@H]2N=C(c3ccc(Cl)cc3)c3c(sc(C)c3C)-n3c(C)nnc32)C(C)(C)C)cc1` the IC90 was 1850 nM (22Rv1; MTT; 6 days).
For `CCc1nc(C(N)=O)c(Nc2ccc(N3CCC(N4CCN(C)CC4)CC3)c(OC)c2)nc1NC1CCOCC1`, the GI50 was 1520 nM (22Rv1; 72 h).
`O=C(NCc1cn(Cc2cccc(Cl)c2)nn1)Nc1ccc(Cl)cc1` gave a viability of 91.6% (NCI-H1299; CCK-8; 50 µM, 72 h).
With `COc1ccc(NC(=O)Nc2cccc(-c3cn(Cc4cccc(Cl)c4)nn3)c2)cc1` the viability was 134% (NCI-H1299; CCK-8; 50 µM, 72 h).
For `O=C(Nc1cccc(-c2cn(Cc3ccc(Br)cc3)nn2)c1)Nc1ccccc1Br`, the viability was 108% (NCI-H1299; CCK-8; 50 µM, 72 h).
With `COc1ccc(NC(=O)Nc2cccc(-c3cn(Cc4ccc(Cl)cc4)nn3)c2)cc1` the viability was 156% (NCI-H1299; CCK-8; 50 µM, 72 h).
With `Cc1n[nH]c2ccc3nc(-c4ccc(C(=O)NCCN(C)C)cc4F)c4c(c3c12)CCCC4` the GI50 was 556 nM (22Rv1; 72 h).
`Cc1ccccc1Cn1cc(-c2cccc(NC(=O)Nc3ccc(F)cc3)c2)nn1` has a viability of 114% (NCI-H1299; CCK-8; 50 µM, 72 h).
For `CN(C)CCNC(=O)c1ccc(-c2nc3ccc4[nH]ncc4c3c3c2CCCC3)cc1`, the GI50 was 1800 nM (22Rv1; 72 h).
`O=C(Nc1ccc(Cl)cc1)Nc1ccc(-c2cn(Cc3cccc(Cl)c3)nn2)cc1` gave a viability of 82.8% (NCI-H1299; CCK-8; 50 µM, 72 h).
`COc1ccc(NC(=O)Nc2cccc(-c3cn(Cc4ccccc4C)nn3)c2)cc1` gave a viability of 125% (NCI-H1299; CCK-8; 50 µM, 72 h).
`C=C(NC(=O)C(=C)NC(=O)c1csc(C2=N[C@@H]3c4csc(n4)[C@H]4NC(=O)c5csc(n5)[C@H]([C@](C)(O)[C@@H](C)O)NC(=O)[C@H]5CSC(=N5)/C(=C/C)NC(=O)[C@H]([C@@H](C)O)NC(=O)c5csc(n5)[C@]3(CC2)NC(=O)[C@H](C)NC(=O)C(=C)NC(=O)[C@H](C)NC(=O)[C@H]([C@@H](C)CC)N[C@@H]2C=Cc3c([C@H](C)O)cc(nc3[C@H]2O)C(=O)O[C@@H]4C)n1)C(N)=O` has an EC50 of > 30000 nM (PC3-TxR).
`CN(C)CCNC(=O)c1ccc(-c2nc3ccc4[nH]ncc4c3c3c2CCCCC3)c(F)c1` has a GI50 of 2130 nM (22Rv1; 72 h).
`COc1ccc(NC(=O)NCc2cn(Cc3ccccc3C)nn2)cc1` has a viability of 68.9% (NCI-H1299; CCK-8; 50 µM, 72 h).
`O=C(Nc1ccc(Cl)cc1)Nc1cccc(-c2cn(Cc3cccc(Cl)c3)nn2)c1` has a viability of 104% (NCI-H1299; CCK-8; 50 µM, 72 h).
For `Cc1n[nH]c2ccc3nc(-c4ccc(C(=O)NCCN(C)C)cc4F)c4c(c3c12)CCCCC4`, the GI50 was 4620 nM (22Rv1; 72 h).
